Bioassay records deposited in PubChem by several laboratories.
In the library only some 5.1% were active in any assay of this set; here they are far more common.
APP 5'UTR act – activates APP 5'UTR luciferase reporter; SH-SY5Y APP 5'UTR luciferase reporter, luminescence; zero percent = DMSO vehicle wells; activation, % at 2 µM; actives 1% (n = 190,000); AID 1276;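 active = activation above a set limit, based on mean plus 3 SD of controls, cut at about 140% in these data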
STAT3 act – activators of IL-6 induced STAT3 signaling | activation (% of control), % at 5.6 µM | AID 871 | actives 0.91% (n = 190,000) | U3A cells, IL-6 STAT3-luciferase reporter, luminescence; 100% = signal with IL-6 EC80 alone;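 active = activation above the screen-wide mean of compound activation plus 3 SD, cut at about 130% in these data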
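Detection: reporter luminescence signal / Assay system: STAT1-lacking human U3A cells, STAT3 luciferase reporter / Incubation: compound pre-incubation 1 h before IL-6, then 6 h stimulation at 37 °C / Control set: IL-6-only high control / Read-out: % activation relative to IL-6 control / Probe or stimulus: Interleukin-6, 33 ng/mL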
NF-kB neuron act – NF-kB expression increase, human neuronal cells; NF-kB reporter expression; hits give high values; fold change at 12.5 µM; actives 1.6% (n = 190,000); in the data active = fold change above about 3.3
STAT1 act – STAT1 signaling activation; activation (% of control), % at 5.5 µM; actives 2.6% (n = 200,000); NIH 3T3 STAT1-luciferase reporter, IFN-gamma, luminescence; 100% = IFN-gamma alone, no compound;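 active = activation above the screen-wide mean activation plus 3 SD, cut at about 130% in these data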
STAT3 inh – inhibitors of IL-6 induced STAT3 signaling | actives 0.89% (n = 190,000) | AID 862 | inhibition, % at 5.5 µM | U3A cells, IL-6 STAT3-luciferase reporter, luminescence; host cell line lacks STAT1;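 active = inhibition above the mean inhibition across all screened compounds plus 3 SD, cut at about 44% in these data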
STAT1 inh – reduces IFN-gamma driven STAT1 reporter signal; NIH 3T3 STAT1-luciferase reporter, luminescence; AID 920; actives 0.35% (n = 200,000); inhibition, % at 5.5 µM;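 active = inhibition above a set limit, the mean inhibition across all tested compounds plus 3 SD, cut at about 34% in these data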
Of the large screens only hits and unclear results are named; the others gave an inactive call; ! = not active in a repeat.

O=C(Cc1ccccc1)NNC(=O)c1cnccn1	none
O=[N+]([O-])c1ccc(C2Nc3cccc4cccc(c34)N2)cc1	STAT3 act 134
Cc1cc(=O)[nH]c(S/C=C/c2ccccc2)n1	NF-kB neuron act 4.14
Cn1c(=N)n(CC(=O)c2ccc(Br)s2)c2ccccc21	APP 5'UTR act 197.3, STAT3 act 166.6, STAT1 act 146.2
c1cn2cc(-c3ccc4c(c3)OCO4)nc2s1	APP 5'UTR act 149.0, NF-kB neuron act 6.07, STAT1 act 141.0
COC(=O)CSc1nc2cc(C)cc(C)c2cc1C#N	none
O=c1oc2ccccc2cc1-c1csc(Cc2nc(-c3ccc(Cl)cc3)cs2)n1	none
Nc1cnc(Br)cc1Br	none
O=C(Oc1ccccc1N1C(=O)C2CC=CCC2C1=O)c1ccc(Br)cc1 (centres undefined)	none
Cc1c(C#N)c(O)n(C)c(=O)c1N=Nc1ccc(S(N)(=O)=O)cc1	STAT1 act 141
CC(=O)NC(CCS(C)(=O)=O)C(=O)Nc1ccc2c(c1)OCCO2 (centres undefined)	none
O=C(NCc1ccco1)C(c1ccncc1)N(CCC1=CCCCC1)C(=O)Cn1nnc2ccccc21 (centres undefined)	none
Cc1csc(NC(=O)C(F)(F)F)n1	none
Cc1ccc(-c2ccc(C3C(C#N)=C(N)Oc4n[nH]c(C)c43)o2)cc1 (centres undefined)	STAT3 act 136
Cc1ccc2nc3ccc(N4CCCC4)nn3c(=O)c2c1	STAT1 act 134
O=C1CCCC/C1=C/Nc1cccc(C(F)(F)F)c1	none
CN(C)c1ccc(N=Cc2nc(-c3ccccc3)oc2OC(=O)c2cccc(Cl)c2)cc1	NF-kB neuron act 3.43, STAT1 act 128.8
COc1ccc(NC(=O)c2noc3c2CCC3)cc1	APP 5'UTR act 142.7, NF-kB neuron act 3.96, STAT1 act 138.6
CCc1ccc(NC(=O)C(C)n2nc(C)c([N+](=O)[O-])c2C)cc1 (centres undefined)	none
Nc1cccn2c(-c3ccc(Cl)cc3)cnc12	APP 5'UTR act 138.4, NF-kB neuron act 8.47
Fc1ccc(N/N=C/C=C/c2ccccc2)c(F)c1	STAT1 act 137
Cc1ccc2nc(-c3ccc(NC(=O)CN4CCN(C(=O)c5ccco5)CC4)cc3)sc2c1	APP 5'UTR act 148.8, NF-kB neuron act 4.36
CCN(CC)CCCNc1nc2cc(OC)c(OC)cc2c2nc(-c3ccccc3)nn12	none
OC(CNCc1ccccc1)Cn1ccc2ccccc21 (centres undefined)	none
CCN(CC)c1ccc(/C=N/N2CCOCC2)c(O)c1	STAT1 act 142
CCOc1ncccc1C(=O)N1CCN(c2cccc(C)c2C)CC1	NF-kB neuron act 3.9
COc1ccc(CNC(=O)c2cccc(S(=O)(=O)N3CCN(C)CC3)c2)cc1	none
CC/C(=N\NC(=O)c1ccoc1C)c1ccc(C)o1	STAT1 act 130.1
CCOC(=O)N1CCN(C(=O)CSc2nnc(COc3ccccc3)o2)CC1	none
O=c1cc(-c2ccccc2)[nH]c2ccccc12	none
COc1ccc(/C=C(\C#N)C(=O)OCC(=O)NC(C)c2ccccc2)cc1 (centres undefined)	none
O=c1oc2ccccc2cc1-c1nc2ccccc2o1	APP 5'UTR act 151.8, NF-kB neuron act 4.39
Cc1ccc2nc3sc(C(=O)Nc4ccc(N5CCOCC5)cc4)c(N)c3cc2c1	none
COc1ccc(-c2cn3c(C)c(C(=O)NCCN4CCOCC4)sc3n2)cc1	none
Cc1ccc(-n2ncc(Cl)c2C(=O)NC2CC2)cc1	STAT1 act 141.0
CC(C)c1ccc2oc(-c3ccc(NC(=O)c4ncn[nH]4)cc3)nc2c1	STAT1 act 135.5
COc1cc(C=O)ccc1OCc1cccc(Br)c1	STAT1 act 130
O=C(Nc1ccccn1)c1sc2cccc(F)c2c1Cl	APP 5'UTR act 179, NF-kB neuron act 5.7
COc1ccc(N2C(N)=NC(N)=NC2(C)C)cc1	NF-kB neuron act 3.9
CCOC(=O)c1cnc(SCC(=O)c2ccccc2)nc1N	NF-kB neuron act 3.7, STAT1 act 144
O=c1/c(=C\c2ccc(F)cc2)sc2n1CCCN=2	APP 5'UTR act 170.2, STAT1 act 148.8
Cc1ccc(C(=O)Nc2cccnc2)cc1S(=O)(=O)N1CCOCC1	none
CN(CC(=O)N1CCc2ccccc21)S(=O)(=O)c1cccs1	STAT1 act 129.9
Cc1ccc(NC(=O)Nc2ccc(F)cc2)nc1	STAT1 act 136
Cc1ccc(-c2c(C(=O)NCc3ccc(F)cc3)oc(=O)c3ccccc23)cc1	none
C[C@]12CCC(=O)C=C1CC[C@@H]1[C@@H]2[C@@H](O)C[C@@]2(C)[C@H]1CC[C@]2(O)C(=O)COC(=O)CCC(=O)O	STAT1 act 129.0!
CC(=O)c1sc(N/N=C2\CC3CC2C(C)C3(C)C)nc1C (centres undefined)	STAT1 act 131
Cc1cccc(NC2SC(=O)N(c3ccccc3)C2=O)c1 (centres undefined)	NF-kB neuron act 3.53
COc1ccc(NC(=O)/C=C/c2cccc(F)c2)cn1	APP 5'UTR act 135, NF-kB neuron act 3.8, STAT1 act 147
CCCCCCn1c(N)c(C#N)c2ccc([N+](=O)[O-])cc2c1=O	none
O=C1OC(c2ccc(Br)cc2)=N/C1=C\N1CCCCC1	STAT1 act 137.6
COc1ccc(-c2nc(-c3ccncc3)no2)cc1OC	STAT1 act 132
COc1ccc(NC(=O)CSc2nnc(CNC(=O)c3ccco3)n2-c2ccccc2OC)cc1	none
CC1(C)CC2CC(C)(CN2S(=O)(=O)c2ccc(C(=O)Nc3ccc(S(=O)(=O)N4CCOCC4)cc3)cc2)C1 (centres undefined)	none
COc1ccc(-c2cc3c(nn2)-c2ccccc2C3=O)cc1	STAT3 inh 91.8, STAT1 inh 62.1
O=c1[nH]n(Cc2ccccc2)c(=O)c2ccccc12	NF-kB neuron act 4.9
COC(c1ccccc1)c1nnc(CCC(=O)N(C)CCOc2ccccc2)o1 (centres undefined)	STAT1 act 134.6
COc1ccc(/C=C/C(=O)Nc2ccccc2C(F)(F)F)cc1	STAT1 act 137
Cc1cccc(-c2noc(CSc3ccccc3)n2)c1	STAT1 act 145
Cc1cccc(NC(=S)NC(NC(=O)OCc2ccccc2)C(Cl)(Cl)Cl)c1 (centres undefined)	none
COC(=O)CCn1nnc(-c2ccc(C(C)C)cc2)n1	STAT3 inh 84.3, STAT1 inh 47.7
Cc1ccc(C(=O)O/N=C(\N)c2ccc(Br)cc2)cc1	NF-kB neuron act 3.83, STAT1 act 136.7
O=c1[nH]c(-c2cccnc2)nc2sc(-c3ccccc3)cc12	none
CCc1ccc(NC(=O)COc2ccc(F)cc2C(=O)c2cnn(-c3ccccc3)c2)cc1	STAT1 act 129.9
COC(=O)c1cn[nH]c1NC(=S)Nc1ccc(Cl)c(Cl)c1	APP 5'UTR act 221.8, STAT1 act 145.2
Cc1cc(-c2ccccc2)nc(=O)[nH]1	none
COCCNC(=O)c1cc2c(-c3ccccc3F)nn(C)c2s1	none
Cc1cccc(Nc2nc(N3CCCC3)nc(N3CCCC3)n2)c1	none
CC(/C=N/n1c(-c2ccco2)n[nH]c1=S)=C\c1ccccc1	none
Cc1ccc(NC(=O)N2C(=O)C3(OCCO3)c3ccccc32)cc1	STAT1 act 138.1
Cn1c(=O)oc2cc(S(=O)(=O)N3CCOCC3)ccc21	none
